# Measured values reported in ChEMBL document CHEMBL3112434, “Identification of proton-pump inhibitor drugs that inhibit Trichomonas vaginalis uridine nucleoside ribohydrolase” (Bioorg Med Chem Lett, 2014).
# pIC50: −log10 of the molar value. Active and inactive are the calls of the source. The rule behind the calls is not given here.
# System: Trichomonas vaginalis
# Test: Inhibition of Trichomonas vaginalis uridine nucleoside ribohydrolase using 5-fluorouridine as substrate at 0.04 to 200 uM after 40 mins by NMR spectrometric analysis
# Outline: (§1)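 UNH at 80 nM in 50 mM potassium phosphate, 0.3 M KCl, pH 6.5, with 10% 2H2O. Test compounds added from DMSO solutions and mixed thoroughly. Reaction read at the 40 min time point. Screening was done at 50 μM in mixtures of three. IC50 determinations used final assay concentrations from 200 μM to 0.04 μM.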
SMILES,Active/inactive screening call,inhibition
COC(=O)C1=C(C)NC(C)=C(C(=O)OCC(C)C)C1c1ccccc1[N+](=O)[O-] (stereo unspecified),Active,–
COC(=O)C1=C(C)NC(C)=C(C(=O)OC)C1c1ccccc1[N+](=O)[O-],–,Active
COc1ccc2[nH]c([S+]([O-])Cc3ncc(C)c(OC)c3C)nc2c1 (stereo unspecified) [OMEPRAZOLE],Active,–
CN[C@@H]1C[C@@H](c2ccc(Cl)c(Cl)c2)c2ccccc21 (relative stereo),–,Active
CC(=O)Oc1ccccc1C(=O)Nc1ncc([N+](=O)[O-])s1,–,Active
Sc1ncnc2nc[nH]c12,Active,–
CN(C)CCCN1c2ccccc2CCc2ccc(Cl)cc21,Active,–
N[C@@H](C(=O)N[C@@H]1C(=O)N2C(C(=O)O)=C(Cl)CS[C@H]12)c1ccccc1,Active,–
CCC1=C[C@@H]2CN(C1)Cc1c([nH]c3ccccc13)[C@@](C(=O)OC)(c1cc3c(cc1OC)N(C)[C@H]1[C@@](O)(C(=O)OC)[C@H](OC(C)=O)[C@]4(CC)C=CCN5CC[C@]31[C@@H]54)C2,Active,–
CCOC(=O)C1=C(C)NC(C)=C(C(=O)OC)C1c1cccc([N+](=O)[O-])c1 (stereo unspecified),Active,–
CC1=C(/C=C/C(C)=C/C=C/C(C)=C/C(=O)O)C(C)(C)CCC1,Active,–
CC1=C(/C=C/C(C)=C/C=C/C(C)=C\C(=O)O)C(C)(C)CCC1,Active,–
Oc1ccc2c3c1O[C@H]1c4[nH]c5ccccc5c4C[C@@]4(O)[C@@H](C2)N(CC2CC2)CC[C@]314,–,Active
CCOC(=O)C1=C(COCCN)NC(C)=C(C(=O)OC)C1c1ccccc1Cl (stereo unspecified),–,Active
COC(=O)C1=C(C)NC(C)=C(C(=O)OCCN(C)Cc2ccccc2)C1c1cccc([N+](=O)[O-])c1 (stereo unspecified),Active,–
N[C@@H](C(=O)N[C@@H]1C(=O)N2C(C(=O)O)=C(CSc3c[nH]nn3)CS[C@H]12)c1ccc(O)cc1,Active,–
Oc1cc2c(cc1O)[C@H]1c3ccccc3CN[C@@H]1CC2 (relative stereo),Active,–
O=C(O[C@@H]1Cc2c(O)cc(O)cc2O[C@@H]1c1cc(O)c(O)c(O)c1)c1cc(O)c(O)c(O)c1,–,Active
CNC1=Nc2ccc(Cl)cc2C(c2ccccc2)=[N+]([O-])C1,–,Active
CN(C)[C@@H]1C(O)=C(C(N)=O)C(=O)[C@@]2(O)C(O)=C3C(=O)c4c(O)cccc4[C@@](C)(O)[C@H]3[C@H](O)[C@@H]12,Active,–
COCCCOc1ccnc(C[S+]([O-])c2nc3ccccc3[nH]2)c1C (stereo unspecified) [RABEPRAZOLE],Active,–
O=C1C(CC[S+]([O-])c2ccccc2)C(=O)N(c2ccccc2)N1c1ccccc1 (stereo unspecified),Active,–
COc1ccnc(C[S+]([O-])c2nc3cc(OC(F)F)ccc3[nH]2)c1OC (stereo unspecified) [PANTOPRAZOLE SODIUM],Active,–

# Biological target: not listed separately
# Test: Inhibition of Trichomonas vaginalis uridine nucleoside ribohydrolase using 5-fluorouridine as substrate after 40 mins by NMR spectrometric analysis
# Outline: as §1
row,SMILES,pIC50
1,COc1ccc2[nH]c([S+]([O-])Cc3ncc(C)c(OC)c3C)nc2c1 (stereo unspecified) [OMEPRAZOLE],5.64
2,COCCCOc1ccnc(C[S+]([O-])c2nc3ccccc3[nH]2)c1C (stereo unspecified) [RABEPRAZOLE],6.52
3,COc1ccnc(C[S+]([O-])c2nc3cc(OC(F)F)ccc3[nH]2)c1OC (stereo unspecified) [PANTOPRAZOLE SODIUM],4.84
